Assay results: article PMC13170702 (Nuclear medicine and biology, 2025)

Experiment: organ radiation dose estimates, OLINDA 2.0, ICRP-103
Format: in vivo, human
Method in brief: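 Whole-body PET-MR ran as nine scans to 214 min. Organ VOIs were drawn in AMIDE, giving decay-corrected %IA per VOI; remainder = whole body minus measured organs. TIACs came from the EXM exponential model (OLINDA 1.1). Per-participant organ doses were computed in OLINDA 2.0 with 73 kg adult male or 60 kg female models. Effective dose (mSv) = organ absorbed doses × ICRP-103 tissue weighting factors.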

Effective dose (whole body) (F1 (189 MBq)): 4.54 mSv | Estimated absorbed dose, Adrenals (F1 (189 MBq)): 5.94 mGy | Estimated absorbed dose, Brain (F1 (189 MBq)): 3.21 mGy | Estimated absorbed dose, Breasts (F1 (189 MBq)): 1.71 mGy | Estimated absorbed dose, Colon, left (F1 (189 MBq)): 2.85 mGy | Estimated absorbed dose, Colon, right (F1 (189 MBq)): 2.77 mGy | Estimated absorbed dose, Esophagus (F1 (189 MBq)): 2.98 mGy | Estimated absorbed dose, Eyes (F1 (189 MBq)): 1.59 mGy | Estimated absorbed dose, Gallbladder wall (F1 (189 MBq)): 5.09 mGy | Estimated absorbed dose, Heart wall (F1 (189 MBq)): 4.40 mGy | Estimated absorbed dose, Kidneys (F1 (189 MBq)): 32.6 mGy | Estimated absorbed dose, Liver (F1 (189 MBq)): 8.25 mGy | Estimated absorbed dose, Lungs (F1 (189 MBq)): 10.2 mGy | Estimated absorbed dose, Osteogenic cells (F1 (189 MBq)): 1.77 mGy | Estimated absorbed dose, Ovaries (F1 (189 MBq)): 2.77 mGy | Estimated absorbed dose, Pancreas (F1 (189 MBq)): 5.49 mGy | Estimated absorbed dose, Rectum (F1 (189 MBq)): 3.34 mGy | Estimated absorbed dose, Red marrow (F1 (189 MBq)): 2.26 mGy | Estimated absorbed dose, Salivary glands (F1 (189 MBq)): 1.69 mGy | Estimated absorbed dose, Small intestine (F1 (189 MBq)): 7.43 mGy | Estimated absorbed dose, Spleen (F1 (189 MBq)): 10.1 mGy | Estimated absorbed dose, Stomach wall (F1 (189 MBq)): 3.08 mGy | Estimated absorbed dose, Thymus (F1 (189 MBq)): 7.59 mGy | Estimated absorbed dose, Thyroid (F1 (189 MBq)): 2.36 mGy | Estimated absorbed dose, Urinary bladder wall (F1 (189 MBq)): 16.2 mGy | Estimated absorbed dose, Uterus (F1 (189 MBq)): 4.55 mGy | Effective dose (whole body) (F2, no voiding (355 MBq)): 9.27 mSv | Estimated absorbed dose, Adrenals (F2, no voiding (355 MBq)): 11.7 mGy | Estimated absorbed dose, Brain (F2, no voiding (355 MBq)): 5.33 mGy | Estimated absorbed dose, Breasts (F2, no voiding (355 MBq)): 2.78 mGy | Estimated absorbed dose, Colon, left (F2, no voiding (355 MBq)): 4.83 mGy | Estimated absorbed dose, Colon, right (F2, no voiding (355 MBq)): 4.76 mGy | Estimated absorbed dose, Esophagus (F2, no voiding (355 MBq)): 5.40 mGy | Estimated absorbed dose, Eyes (F2, no voiding (355 MBq)): 2.43 mGy | Estimated absorbed dose, Gallbladder wall (F2, no voiding (355 MBq)): 9.31 mGy | Estimated absorbed dose, Heart wall (F2, no voiding (355 MBq)): 6.93 mGy | Estimated absorbed dose, Kidneys (F2, no voiding (355 MBq)): 93.4 mGy | Estimated absorbed dose, Liver (F2, no voiding (355 MBq)): 15.5 mGy | Estimated absorbed dose, Lungs (F2, no voiding (355 MBq)): 21.1 mGy | Estimated absorbed dose, Osteogenic cells (F2, no voiding (355 MBq)): 2.97 mGy | Estimated absorbed dose, Ovaries (F2, no voiding (355 MBq)): 5.90 mGy | Estimated absorbed dose, Pancreas (F2, no voiding (355 MBq)): 7.60 mGy | Estimated absorbed dose, Rectum (F2, no voiding (355 MBq)): 7.07 mGy | Estimated absorbed dose, Red marrow (F2, no voiding (355 MBq)): 4.01 mGy | Estimated absorbed dose, Salivary glands (F2, no voiding (355 MBq)): 2.62 mGy | Estimated absorbed dose, Small intestine (F2, no voiding (355 MBq)): 9.87 mGy | Estimated absorbed dose, Spleen (F2, no voiding (355 MBq)): 7.49 mGy | Estimated absorbed dose, Stomach wall (F2, no voiding (355 MBq)): 5.08 mGy | Estimated absorbed dose, Thymus (F2, no voiding (355 MBq)): 8.99 mGy | Estimated absorbed dose, Thyroid (F2, no voiding (355 MBq)): 17.5 mGy | Estimated absorbed dose, Urinary bladder wall (F2, no voiding (355 MBq)): 28.7 mGy | Estimated absorbed dose, Uterus (F2, no voiding (355 MBq)): 47.6 mGy | Effective dose (whole body) (F3 (117 MBq)): 2.27 mSv | Estimated absorbed dose, Adrenals (F3 (117 MBq)): 3.65 mGy | Estimated absorbed dose, Brain (F3 (117 MBq)): 1.52 mGy | Estimated absorbed dose, Breasts (F3 (117 MBq)): 1.09 mGy | Estimated absorbed dose, Colon, left (F3 (117 MBq)): 1.77 mGy | Estimated absorbed dose, Colon, right (F3 (117 MBq)): 1.81 mGy | Estimated absorbed dose, Esophagus (F3 (117 MBq)): 1.78 mGy | Estimated absorbed dose, Eyes (F3 (117 MBq)): 1.01 mGy | Estimated absorbed dose, Gallbladder wall (F3 (117 MBq)): 3.38 mGy | Estimated absorbed dose, Heart wall (F3 (117 MBq)): 2.27 mGy | Estimated absorbed dose, Kidneys (F3 (117 MBq)): 21.4 mGy | Estimated absorbed dose, Liver (F3 (117 MBq)): 6.07 mGy | Estimated absorbed dose, Lungs (F3 (117 MBq)): 4.63 mGy | Estimated absorbed dose, Osteogenic cells (F3 (117 MBq)): 1.11 mGy | Estimated absorbed dose, Ovaries (F3 (117 MBq)): 1.54 mGy | Estimated absorbed dose, Pancreas (F3 (117 MBq)): 2.79 mGy | Estimated absorbed dose, Rectum (F3 (117 MBq)): 1.46 mGy | Estimated absorbed dose, Red marrow (F3 (117 MBq)): 1.39 mGy | Estimated absorbed dose, Salivary glands (F3 (117 MBq)): 1.09 mGy | Estimated absorbed dose, Small intestine (F3 (117 MBq)): 3.98 mGy | Estimated absorbed dose, Spleen (F3 (117 MBq)): 3.58 mGy | Estimated absorbed dose, Stomach wall (F3 (117 MBq)): 1.87 mGy | Estimated absorbed dose, Thymus (F3 (117 MBq)): 2.50 mGy | Estimated absorbed dose, Thyroid (F3 (117 MBq)): 2.20 mGy | Estimated absorbed dose, Urinary bladder wall (F3 (117 MBq)): 1.54 mGy | Estimated absorbed dose, Uterus (F3 (117 MBq)): 3.86 mGy | Effective dose (whole body) (F4 (167 MBq)): 3.28 mSv | Estimated absorbed dose, Adrenals (F4 (167 MBq)): 4.53 mGy | Estimated absorbed dose, Brain (F4 (167 MBq)): 2.64 mGy | Estimated absorbed dose, Breasts (F4 (167 MBq)): 1.41 mGy | Estimated absorbed dose, Colon, left (F4 (167 MBq)): 2.41 mGy | Estimated absorbed dose, Colon, right (F4 (167 MBq)): 2.41 mGy | Estimated absorbed dose, Esophagus (F4 (167 MBq)): 2.41 mGy | Estimated absorbed dose, Eyes (F4 (167 MBq)): 1.33 mGy | Estimated absorbed dose, Gallbladder wall (F4 (167 MBq)): 3.61 mGy | Estimated absorbed dose, Heart wall (F4 (167 MBq)): 4.15 mGy | Estimated absorbed dose, Kidneys (F4 (167 MBq)): 28.1 mGy | Estimated absorbed dose, Liver (F4 (167 MBq)): 6.74 mGy | Estimated absorbed dose, Lungs (F4 (167 MBq)): 7.74 mGy | Estimated absorbed dose, Osteogenic cells (F4 (167 MBq)): 1.45 mGy | Estimated absorbed dose, Ovaries (F4 (167 MBq)): 2.17 mGy | Estimated absorbed dose, Pancreas (F4 (167 MBq)): 3.86 mGy | Estimated absorbed dose, Rectum (F4 (167 MBq)): 2.14 mGy | Estimated absorbed dose, Red marrow (F4 (167 MBq)): 1.84 mGy | Estimated absorbed dose, Salivary glands (F4 (167 MBq)): 1.41 mGy | Estimated absorbed dose, Small intestine (F4 (167 MBq)): 8.53 mGy | Estimated absorbed dose, Spleen (F4 (167 MBq)): 3.75 mGy | Estimated absorbed dose, Stomach wall (F4 (167 MBq)): 2.46 mGy | Estimated absorbed dose, Thymus (F4 (167 MBq)): 4.47 mGy | Estimated absorbed dose, Thyroid (F4 (167 MBq)): 2.53 mGy | Estimated absorbed dose, Urinary bladder wall (F4 (167 MBq)): 4.45 mGy | Estimated absorbed dose, Uterus (F4 (167 MBq)): 6.39 mGy | Effective dose (whole body) (Female n=4, mean±SD): 0.0223±0.0033 mSv/MBq | Estimated dose, Adrenals (Female n=4, mean±SD): 0.0307±0.0025 mGy/MBq | Estimated dose, Brain (Female n=4, mean±SD): 0.0152±0.0017 mGy/MBq | Estimated dose, Breasts (Female n=4, mean±SD): 0.00866±0.00067 mGy/MBq | Estimated dose, Esophagus (Female n=4, mean±SD): 0.0152±0.0006 mGy/MBq | Estimated dose, Eyes (Female n=4, mean±SD): 0.00797±0.00081 mGy/MBq | Estimated dose, Gallbladder wall (Female n=4, mean±SD): 0.0259±0.0031 mGy/MBq | Estimated dose, Heart wall (Female n=4, mean±SD): 0.0218±0.0027 mGy/MBq | Estimated dose, Kidneys (Female n=4, mean±SD): 0.197±0.045 mGy/MBq | Estimated dose, Left colon (Female n=4, mean±SD): 0.0146±0.0007 mGy/MBq | Estimated dose, Liver (Female n=4, mean±SD): 0.0449±0.0049 mGy/MBq | Estimated dose, Lungs (Female n=4, mean±SD): 0.0499±0.0088 mGy/MBq | Estimated dose, Osteogenic cells (Female n=4, mean±SD): 0.00899±0.00054 mGy/MBq | Estimated dose, Ovaries (Female n=4, mean±SD): 0.0144±0.0017 mGy/MBq | Estimated dose, Pancreas (Female n=4, mean±SD): 0.0244±0.0033 mGy/MBq | Estimated dose, Rectum (Female n=4, mean±SD): 0.0157±0.0037 mGy/MBq | Estimated dose, Red marrow (Female n=4, mean±SD): 0.0116±0.0005 mGy/MBq | Estimated dose, Right colon (Female n=4, mean±SD): 0.0145±0.0009 mGy/MBq | Estimated dose, Salivary Glands (Female n=4, mean±SD): 0.0085±0.0008 mGy/MBq | Estimated dose, Small intestine (Female n=4, mean±SD): 0.0381±0.0098 mGy/MBq | Estimated dose, Spleen (Female n=4, mean±SD): 0.0319±0.0150 mGy/MBq | Estimated dose, Stomach wall (Female n=4, mean±SD): 0.0153±0.0010 mGy/MBq | Estimated dose, Thymus (Female n=4, mean±SD): 0.0284±0.0082 mGy/MBq
SMILES: COC(=O)[C@@H](N)CC(=O)Nc1ccc2c(c1)Cc1cc([18F])ccc1-2 [[^18F]RP-115, methyl N^4-(7-[^18F]fluoro-9H-fluoren-2-yl)asparaginate]
